The nature of series [1]: melting temperature; fluorescence melt of hairpins on a sequencing array, two-state fit, raised by 9.35 °C to match UV melts. Conditions: sodium 0.088 M. In a few lines:
(§1)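 Hairpins were imaged by Cy3 fluorescence on a sequenced MiSeq flow cell with annealed Cy3 and quencher oligos, in 50 mM Na-HEPES pH 8.0, 25 mM NaCl, in 2.5 °C steps up to 60 °C. Bootstrapped two-state fits of normalised signals gave melting temperature and folding enthalpy. Four replicates were combined by inverse variance, and fitted temperatures were raised by 9.35 °C to match UV melts.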

The nature of series [2]: folding enthalpy; higher = less favourable; fluorescence melt of hairpins on a sequencing array, two-state fit. Conditions: sodium 0.088 M. In a few lines:
as §1

For GTGCGTGGAAACACACAC (((.(((....))).))), the Tm in series [1] is 48.6 °C. For the same sequence, the folding enthalpy in series [2] was -37.9 kcal/mol.

In the case of GTGCGTGGAAACACGCGC (.(((((....))))).), the Tm in series [1] amounted to 65.9 °C. Further, in series [2], the folding enthalpy was -18 kcal/mol.

GTGCGTGGAAACACGTAC ((.((((....)))).)): the Tm in series [1] stood at 56.1 °C. Moreover, in series [2], the folding enthalpy is -32.8 kcal/mol.

On to GTGCGTGGAAACATGCGC (.((.((....)).)).), for which the Tm in series [1] was determined as 49.5 °C. For the same sequence, in series [2], the folding enthalpy was -29.6 kcal/mol.

For the sequence GTGCGTGGAAACGCGTAC ((.((.(....).)).)), the Tm in series [1] was 42.7 °C. For the same sequence, the folding enthalpy in series [2] was -10.9 kcal/mol.

GTGCTAGAAATAGCAC ((((((....)))))): in series [1], the Tm is 56.5 °C. The folding enthalpy in series [2] was -40.3 kcal/mol.

Take GTGCTAGGAAACTAACAC (((.(((....))).))): the Tm in series [1] turned out to be 34.4 °C. Moreover, the folding enthalpy in series [2] was -27.7 kcal/mol.

As to GTGCTAGGAAACTAGCGC (.(((((....))))).), the Tm in series [1] is 53.5 °C. In series [2], the folding enthalpy was -39.6 kcal/mol.

Regarding GTGCTAGGAAACTGGCAC ((((.((....)).)))), the Tm in series [1] amounted to 53.5 °C. Further, in series [2], the folding enthalpy is -45.4 kcal/mol.

Take GTGCTCCCGAAAGGGCAC (((..(((....)))))): in series [1], the Tm was 49.8 °C. Moreover, the folding enthalpy in series [2] is -19.9 kcal/mol.

Turning to GTGCTCCGAAAGGACAC (((.(((....)))))), the Tm in series [1] is 51.9 °C. The folding enthalpy in series [2] was -27.4 kcal/mol.

Take GTGCTCCGAAAGGATCAC (((.(((....))).))): the Tm in series [1] was 50.2 °C. Further, in series [2], the folding enthalpy is -31.9 kcal/mol.

Take GTGCTCGAAAGAGACCAC ((((((....)))..))): in series [1], the Tm was 34.4 °C. In addition, the folding enthalpy in series [2] was -14.6 kcal/mol.

Take GTGCTCGAAAGAGATCAC ((((((....)))..))): the Tm in series [1] was determined as 30.9 °C. For the same sequence, the folding enthalpy in series [2] is -13.6 kcal/mol.

For GTGCTCGAAAGAGCCAC ((((((....))).))), in series [1], the Tm came out at 49 °C. In series [2], the folding enthalpy is -11.2 kcal/mol.

In the case of GTGCTCGAAAGAGCTCAC ((((((....)))..))), the Tm in series [1] came to 42.8 °C. In series [2], the folding enthalpy was -10.8 kcal/mol.

As to GTGCTCGAAAGAGGCAC ((((((....))).))), the Tm in series [1] was determined as 55.2 °C. For the same sequence, the folding enthalpy in series [2] was -24.7 kcal/mol.

As to GTGCTCGAAAGAGTCCAC ((((((....)))..))), the Tm in series [1] was found to be 31.8 °C. Further, in series [2], the folding enthalpy is -13.1 kcal/mol.

As to GTGCTCGAAAGAGTTCAC ((((((....)))..))), the Tm in series [1] turned out to be 34.6 °C. Moreover, the folding enthalpy in series [2] is -13.6 kcal/mol.

As to GTGCTCGGAAACAAGCAC (((((.(....).))))), the Tm in series [1] came out at 46.2 °C. Further, in series [2], the folding enthalpy is -31.9 kcal/mol.

Consider GTGCTCGGAAACGAGTGC (..((((....))))..), for which the Tm in series [1] amounted to 50.4 °C. The folding enthalpy in series [2] was -24.2 kcal/mol.

Turning to GTGCTGACGAAAGTCCAC (((..(((....)))))), in series [1], the Tm came out at 40.8 °C. In addition, the folding enthalpy in series [2] is -11.9 kcal/mol.

With GTGCTGCGAAAGCAACAC (((.(((....))).))), the Tm in series [1] stood at 56.5 °C. For the same sequence, the folding enthalpy in series [2] was -33.8 kcal/mol.

Turning to GTGCTGGGAAACTAGCAC (((((.(....).))))), the Tm in series [1] was determined as 54.3 °C. In addition, in series [2], the folding enthalpy is -41.3 kcal/mol.

For the sequence GTGCTTCCGAAAGGACAC (((..(((....)))))), the Tm in series [1] came to 39.7 °C. In series [2], the folding enthalpy is -22.1 kcal/mol.

On to GTGCTTGAAAAAGCAC ((((((....)))))), for which the Tm in series [1] worked out at 63.3 °C. Moreover, the folding enthalpy in series [2] was -27.9 kcal/mol.

As to GTGCTTGCGAAAGCACAC (((..(((....)))))), the Tm in series [1] was found to be 61.4 °C. Besides, the folding enthalpy in series [2] is -13.1 kcal/mol.

On to GTGGAACCGAAAGGTCAC (((..(((....)))))), for which, in series [1], the Tm was 42.3 °C. Moreover, in series [2], the folding enthalpy was -21.9 kcal/mol.

As to GTGGAAGGAAACCTCCAC (((((.(....).))))), in series [1], the Tm was 44.1 °C. Moreover, the folding enthalpy in series [2] is -34 kcal/mol.

As for GTGGAAGGAAACTTTCAC (((.(((....))).))), the Tm in series [1] was determined as 43.2 °C. Also, in series [2], the folding enthalpy is -33 kcal/mol.

On to GTGGACACGAAAGTGCAC (((..(((....)))))), for which, in series [1], the Tm was found to be 45 °C. Further, the folding enthalpy in series [2] was -18.1 kcal/mol.

GTGGACGGAAACGCCCAC ((((.((....)).)))): the Tm in series [1] was found to be 53.2 °C. For the same sequence, the folding enthalpy in series [2] was -56.1 kcal/mol.

As to GTGGAGGCGAAAGCCCAC (((..(((....)))))), the Tm in series [1] was found to be 52.9 °C. Also, in series [2], the folding enthalpy was -17.1 kcal/mol.

As to GTGGAGGGAAACCTTCGC (.(.(((....))).).), the Tm in series [1] was 34.1 °C. The folding enthalpy in series [2] is -26.7 kcal/mol.

Consider GTGGAGGGAAACTTCCGC (.(((.(....).))).), for which the Tm in series [1] came to 35.1 °C. In addition, the folding enthalpy in series [2] was -26.7 kcal/mol.

Take GTGGATGGAAACACCCAC ((((.((....)).)))): the Tm in series [1] amounted to 44.2 °C. In series [2], the folding enthalpy was -32.6 kcal/mol.

Take GTGGCAACGAAAGTTCAC (((..(((....)))))): the Tm in series [1] is 27.8 °C. The folding enthalpy in series [2] was -7.15 kcal/mol.

For the sequence GTGGCCGAAAGGCATCAC ((((((....)))..))), the Tm in series [1] worked out at 39.5 °C. Further, the folding enthalpy in series [2] is -11.8 kcal/mol.

Turning to GTGGCCGAAAGGCCTCAC ((((((....)))..))), the Tm in series [1] was 40.4 °C. The folding enthalpy in series [2] is -7.49 kcal/mol.

On to GTGGCCGAAAGGCGACAC ((((((....)))..))), for which the Tm in series [1] was 57.4 °C. The folding enthalpy in series [2] was -14 kcal/mol.

As to GTGGCCGAAAGGCTACAC ((((((....)))..))), in series [1], the Tm amounted to 58.2 °C. The folding enthalpy in series [2] is -13.5 kcal/mol.

On to GTGGCTGGAAACAGCTAC ((.((((....)))).)), for which the Tm in series [1] came to 53.9 °C. The folding enthalpy in series [2] is -29.3 kcal/mol.

Regarding GTGGCTGGAAACAGTCAC (((.(((....))).))), the Tm in series [1] amounted to 55.1 °C. For the same sequence, in series [2], the folding enthalpy was -36.9 kcal/mol.

Regarding GTGGCTGGAAACAGTCGC (.(.(((....))).).), the Tm in series [1] was 47 °C. The folding enthalpy in series [2] is -24.6 kcal/mol.

In the case of GTGGCTGGAAACGGCCAC (((((.(....).))))), the Tm in series [1] was 64 °C. The folding enthalpy in series [2] was -47.5 kcal/mol.

With GTGGCTGGAAACGGCTAC ((.((.(....).)).)), the Tm in series [1] is 44 °C. Besides, the folding enthalpy in series [2] was -24.2 kcal/mol.

GTGGCTGGAAACGGTCAC (((.(.(....).).))): the Tm in series [1] worked out at 44.5 °C. Further, the folding enthalpy in series [2] is -30.7 kcal/mol.

As for GTGGCTTCGAAAGAACAC (((..(((....)))))), the Tm in series [1] was 29.7 °C. The folding enthalpy in series [2] was -8.99 kcal/mol.

As for GTGGGAGGAAACTCTCAC (((.(((....))).))), in series [1], the Tm amounted to 48.7 °C. Also, the folding enthalpy in series [2] is -39.1 kcal/mol.

Take GTGGGCGCGAAAGCGCAC (((..(((....)))))): the Tm in series [1] was 67.9 °C. Also, the folding enthalpy in series [2] was -16.4 kcal/mol.

Take GTGGGCGGAAACGCCTGC (..((((....))))..): the Tm in series [1] was determined as 47 °C. The folding enthalpy in series [2] was -13.2 kcal/mol.

On to GTGGGGGGAAACCCCTGC (..((((....))))..), for which the Tm in series [1] worked out at 42.3 °C. Besides, the folding enthalpy in series [2] is -11.5 kcal/mol.

For the sequence GTGGGGGGAAACCTCCGC (.((.((....)).)).), the Tm in series [1] is 45.4 °C. Also, the folding enthalpy in series [2] was -25.4 kcal/mol.

Consider GTGGGGGGAAACTCCCGC (.(((.(....).))).), for which the Tm in series [1] turned out to be 48.8 °C. In series [2], the folding enthalpy is -21.4 kcal/mol.

For the origin of these results see the array DNA melting data of Ke et al. (doi:10.1101/2024.01.08.574731).
